Measurements published in PubChem BioAssay.
The source made the active and inactive calls.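 How the source made its calls, unless noted: active means viability at or under a set limit in both replicates, limit being median viability minus 3 SD (cut at about 48% in these data, passing the limit was not always enough); inconclusive means at or under the limit in just one replicate; inactive means at or above the limit in both replicates.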

Assays:
[1] = Her2 expression decrease, cell viability multiplex – SKBR3 breast tumor cells, AlphaScreen, ATP viability, primary screen (AID 461;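 active means Her2 level under about 52% in both replicate screens, with viability over 70% of control, limit read from the data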;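 on Her2 level: lower value means less Her2 protein in the cells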;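 on viability: percent of carrier control wells set as 100% viability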); conditions: SKBR3 Her2 protein level, 18-24 h, measured here: SKBR3 viability, ATP luminescence, at 10 µM
[2] = target: Receptor tyrosine-protein kinase erbB-2 (Homo sapiens) (UniProt P04626); assay: as above; conditions: 18-24 h, at 10 µM, stronger effect = lower value
Receptor tyrosine-protein kinase erbB-2 (Homo sapiens), sequence (P04626 whole entry, looked up): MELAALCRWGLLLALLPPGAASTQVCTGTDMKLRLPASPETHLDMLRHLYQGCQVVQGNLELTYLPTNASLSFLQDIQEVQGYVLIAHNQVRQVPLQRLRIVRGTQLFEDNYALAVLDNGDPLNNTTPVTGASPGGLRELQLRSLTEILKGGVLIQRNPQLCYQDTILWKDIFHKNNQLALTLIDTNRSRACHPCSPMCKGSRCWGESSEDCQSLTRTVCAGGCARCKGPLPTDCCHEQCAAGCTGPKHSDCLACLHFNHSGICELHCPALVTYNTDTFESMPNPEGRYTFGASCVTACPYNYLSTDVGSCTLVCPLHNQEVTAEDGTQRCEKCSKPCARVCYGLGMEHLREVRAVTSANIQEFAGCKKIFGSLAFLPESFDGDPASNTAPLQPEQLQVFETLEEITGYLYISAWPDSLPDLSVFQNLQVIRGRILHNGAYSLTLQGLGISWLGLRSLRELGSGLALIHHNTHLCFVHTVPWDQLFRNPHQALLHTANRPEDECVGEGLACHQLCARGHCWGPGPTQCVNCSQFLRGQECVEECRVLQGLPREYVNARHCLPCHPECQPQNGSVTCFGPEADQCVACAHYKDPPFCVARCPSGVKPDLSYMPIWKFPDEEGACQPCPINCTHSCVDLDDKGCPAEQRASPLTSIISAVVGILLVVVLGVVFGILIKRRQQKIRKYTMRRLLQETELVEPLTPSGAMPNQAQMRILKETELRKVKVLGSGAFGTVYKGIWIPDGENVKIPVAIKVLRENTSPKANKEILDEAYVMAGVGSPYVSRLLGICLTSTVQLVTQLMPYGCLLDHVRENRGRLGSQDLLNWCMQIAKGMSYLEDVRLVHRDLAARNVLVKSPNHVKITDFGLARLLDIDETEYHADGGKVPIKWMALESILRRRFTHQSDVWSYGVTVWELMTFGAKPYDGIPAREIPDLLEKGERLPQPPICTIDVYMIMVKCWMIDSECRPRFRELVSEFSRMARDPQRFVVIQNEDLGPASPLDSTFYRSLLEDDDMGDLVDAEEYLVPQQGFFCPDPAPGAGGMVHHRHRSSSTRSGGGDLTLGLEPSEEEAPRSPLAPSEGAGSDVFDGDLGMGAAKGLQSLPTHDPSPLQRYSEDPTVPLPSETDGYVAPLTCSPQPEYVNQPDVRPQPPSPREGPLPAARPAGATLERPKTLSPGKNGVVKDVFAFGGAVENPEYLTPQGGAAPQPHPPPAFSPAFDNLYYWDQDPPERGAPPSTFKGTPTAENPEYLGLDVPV

[3] = reduced viability of SK-BR-3 breast cancer cells – cell-based, 24 h, human, pilot screen (AID 572;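 active means viability at or below 10% of carrier control in both of two separate runs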;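 further: compound exposure lasted between 18 and 24 h rather than exactly 24 h; 100% = carrier-treated control wells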); conditions: SK-BR-3 viability, CellTiter-Glo luminescence, at 10 µM, stronger effect = lower value
[4] = HUVEC growth inhibition – cell-based, human, primary screen (AID 575;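 active means viability at or below 30% in both replicate assays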;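 further: 100% = median of untreated cell wells with 0.1% DMSO on each plate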); conditions: HUVEC proliferation, CellTiter-Glo luminescence, 72 h; at 10 µM; stronger effect = lower value
Procedure, shortened: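 Material: primary human umbilical vein endothelial cells / Schedule: 72 h exposure, 37 °C, 5% CO2, 30 min RT equilibration / Signal: ATP-based CellTiter-Glo luminescent read / Read-out basis: percent of median DMSO-control luminescence / Control set: 32 DMSO-only cell-control wells (high), 32 MePR drug-control wells (low) per plate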

[5] = H69AR cell proliferation blockers – human, duplicate replicates, primary screen (AID 580); conditions: H69AR lung tumor cells viability, ATP luminescence, 72 h; at 10 µM; stronger effect = lower value;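 further: 100% = mean luminescence of untreated wells and 0% = no signal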
[6] = MRP1 drug-resistance reversers in H69AR cells – cell-based, doxorubicin co-treatment, pilot screen (AID 601;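 active means viability loss from added drug above about 55%, and viability with drug at most 40%, in both replicates, limit read from the data, passing the limit was not always enough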); conditions: CellTiter-Glo, 72 h, at 10 µM; for differential viability (reversal): stronger effect = higher value
[7] = yeast transport mutant growth inhibition pilot in 384-well plates, post-Golgi transport modulator project (AID 636; in the data active means inhibition above about 31%); conditions: absorbance 615 nm, about 18 h, stronger effect = higher value
[8] = growth suppression of yeast trafficking mutant, preliminary HTS, modulators of trafficking downstream of Golgi apparatus project, 1536-format plate, OD 615 nm (AID 637; in the data active means inhibition above about 30%); conditions: yeast transport mutant growth, absorbance 615 nm, 18 h; stronger effect = higher value
[9] = H69AR cells + 2 uM doxorubicin, measured here: viability with 2 uM doxorubicin, stronger effect = lower value
[10] = H69AR cells, compound alone cytotoxicity

Row | SMILES | viability [1] | Her2 level [2] | viability [3] | viability [4] | viability [5] | differential viability (reversal) ([6]; H69AR cells + 2 uM doxorubicin) | viability [6, 9] | viability [6, 10] | inhibition [7] | inhibition [8]
1 | COc1ccc(CNC(=O)C(c2ccco2)N(Cc2cccs2)C(=O)Cc2cccs2)cc1 (stereo not given) | 96.5% | 86.5% (inactive) | 96.5% (inactive) | 67.5% (inactive) | 72.5% (inactive) | 8.17% (inactive) | 64.3% | 72.5% | -1.95% (inactive) | -4.29% (inactive)
2 | Cc1cccc(-n2ncc3c(N)ncnc32)c1 | 94.5% | 83.5% (inactive) | 94.5% (inactive) | 51.3% (inactive) | 98.3% (inactive) | 17.7% (inactive) | 80.6% | 98.3% | -4.67% (inactive) | -1.31% (inactive)
3 | CC(C)n1c(=NC(=O)c2ccco2)c(C#N)cc2c(=O)n3ccccc3cc21 | 100% | 106% (inactive) | 100% (inactive) | 84.1% (inactive) | 6.44% (active) | 4.01% (inactive) | 2.43% | 6.44% | 3.16% (inactive) | -6.61% (inactive)
4 | N#CC(C(=O)CCN1C(=O)C2CC=CCC2C1=O)c1nc2ccccc2[nH]1 (stereo not given) | 116% | 98% (inactive) | 116% (inactive) | 95.9% (inactive) | 91.1% (inactive) | 3.88% (inactive) | 87.2% | 91.1% | -5.07% (inactive) | 6.23% (inactive)
5 | N#CC1=C(N)N(c2ccccc2)C(c2ccco2)C1(C#N)C#N (stereo not given) | 95.5% | 99.5% (inactive) | 95.5% (inactive) | 102% (inactive) | 85.5% (inactive) | -0.88% (inactive) | 86.4% | 85.5% | -6.53% (inactive) | -2.54% (inactive)
6 | CCOCC(=O)Nc1nc2ccc(OC)cc2s1 | 107% | 102% (inactive) | 107% (inactive) | 93.9% (inactive) | 90.4% (inactive) | 8.94% (inactive) | 81.5% | 90.4% | 0.79% (inactive) | 5.57% (inactive)
7 | CCCCOC(=O)C1=C(C)Nc2ncnn2C1c1cccc(OC)c1OC (stereo not given) | 81.5% | 65.5% (inactive) | 81.5% (inactive) | 95% (inactive) | 88.5% (inactive) | 7.84% (inactive) | 80.7% | 88.5% | -5.13% (inactive) | -3.33% (inactive)
8 | COCCn1c(=O)[nH]c2cc(C(=O)N3CCN(Cc4ccc5c(c4)OCO5)CC3)ccc2c1=O | 93.5% | 106% (inactive) | 93.5% (inactive) | 117% (inactive) | 93.1% (inactive) | -1.86% (inactive) | 94.9% | 93.1% | 1.47% (inactive) | 9.34% (inactive)
9 | CC(C)(C)c1ccc2c(c1)OCC(C(=O)O)O2 (stereo not given) | 99.5% | 106% (inactive) | 99.5% (inactive) | 99.3% (inactive) | 106% (inactive) | 9.5% (inactive) | 96.3% | 106% | 0.55% (inactive) | -3.65% (inactive)
10 | CCOC(=O)CCC(=O)Nc1ccc(S(=O)(=O)N2CCCC2)cc1 | 94.5% | 102% (inactive) | 94.5% (inactive) | 105% (inactive) | 102% (inactive) | 5.38% (inactive) | 96.3% | 102% | -3.68% (inactive) | -4.6% (inactive)
11 | Cc1cc(NC(=O)CSc2nnc(C3CC3)n2C)no1 | 91% | 80% (inactive) | 91% (inactive) | 92.4% (inactive) | 100% (inactive) | 0.235% (inactive) | 100% | 100% | -0.53% (inactive) | -2.91% (inactive)
12 | CCN(CC)S(=O)(=O)c1ccc2oc(C(=O)O)c(C)c2c1 | 108% | 100% (inactive) | 108% (inactive) | 102% (inactive) | 103% (inactive) | 10.4% (inactive) | 92.2% | 103% | -0.4% (inactive) | 4.43% (inactive)
13 | CN(C)S(=O)(=O)c1ccc(C(=O)N2CCCC2c2nc3ccccc3s2)cc1 (stereo not given) | 98% | 127% (inactive) | 98% (inactive) | 91.1% (inactive) | 94.9% (inactive) | 1.97% (inactive) | 92.9% | 94.9% | -1.49% (inactive) | 3.93% (inactive)
14 | CCSc1nc2c(c(=O)n(C)c(=O)n2C)n1Cc1ccc(Cl)cc1 | 70.5% | 71% (inactive) | 70.5% (inactive) | 63.2% (inactive) | 83% (inactive) | -4.85% (inactive) | 87.9% | 83% | -0.92% (inactive) | 2.36% (inactive)
15 | CC1(C)Cc2c(sc3c2c(=N)n(Cc2ccco2)c(=O)n3Cc2ccccc2)CO1 | 98.5% | 88.5% (inactive) | 98.5% (inactive) | 90.1% (inactive) | 71.9% (inactive) | 28.9% (inactive) | 43% | 71.9% | -1.82% (inactive) | -1.27% (inactive)
16 | COCCNC(=O)CCCCCN1C(=O)CCC1=O | 108% | 79.5% (inactive) | 108% (inactive) | 105% (inactive) | 94.8% (inactive) | 10.4% (inactive) | 84.4% | 94.8% | -8.65% (inactive) | 4.76% (inactive)
17 | CC(C)CN(CC(C)C)C(=O)C12CCC(C)(C(=O)C1)C2(C)C (stereo not given) | 74% | 103% (inactive) | 74% (inactive) | 110% (inactive) | 96.8% (inactive) | 12.3% (inactive) | 84.4% | 96.8% | 1.33% (inactive) | -7.62% (inactive)
18 | Cc1ccc(C)c2[nH]c(=O)c(CCNC(=O)c3ccc(Br)o3)cc12 | 87% | 87% (inactive) | 87% (inactive) | 72.8% (inactive) | 89.3% (inactive) | 5.93% (inactive) | 83.4% | 89.3% | -7.81% (inactive) | -4.6% (inactive)
19 | Cc1ccccc1NC(=O)CSc1nnc(Cc2cccn2C)n1-c1ccc(F)cc1 | 88.5% | 112% (inactive) | 88.5% (inactive) | 78.6% (inactive) | 100% (inactive) | -1.44% (inactive) | 102% | 100% | -0.9% (inactive) | -3.5% (inactive)
20 | Cc1sc2nc(SCC(=O)N3CCN(CCO)CC3)n(-c3ccccc3)c(=O)c2c1C | 118% | 99% (inactive) | 118% (inactive) | 78.3% (inactive) | 88.1% (inactive) | 0.935% (inactive) | 87.2% | 88.1% | 0.65% (inactive) | -0.16% (inactive)
21 | Cc1cccc(N(C)C(=O)c2coc(=O)c3ccccc23)c1 | 85% | 81% (inactive) | 85% (inactive) | 82.9% (inactive) | 85.8% (inactive) | -2.86% (inactive) | 88.7% | 85.8% | -3.16% (inactive) | -1.64% (inactive)
22 | CSC(=O)CC(=O)NC(=O)c1ccccc1 | 102% | 97% (inactive) | 102% (inactive) | 108% (inactive) | 97.9% (inactive) | -5.79% (inactive) | 104% | 97.9% | -1.05% (inactive) | 5.74% (inactive)
23 | CCCn1c(SCC(=O)Nc2nnc(-c3ccccc3)s2)nnc1-c1ccccn1 | 98.5% | 112% (inactive) | 98.5% (inactive) | 84.6% (inactive) | 102% (inactive) | 5.49% (inactive) | 96.8% | 102% | -2.7% (inactive) | 25% (inactive)
24 | Cc1ccc(-c2nnc(-c3ccc(Br)cc3)o2)o1 | 100% | 93.5% (inactive) | 100% (inactive) | 99.9% (inactive) | 86.1% (inactive) | 1.58% (inactive) | 84.5% | 86.1% | -5.87% (inactive) | -1.64% (inactive)
25 | COc1ccc(-c2c(=O)n(OCc3ccccn3)c3ccccc3[n+]2[O-])cc1OC | 105% | 98% (inactive) | 105% (inactive) | 87.6% (inactive) | 89.2% (inactive) | -2.4% (inactive) | 91.6% | 89.2% | -4% (inactive) | -3.65% (inactive)
26 | O=C1NCCCc2c1no[n+]2[O-] | 100% | 103% (inactive) | 100% (inactive) | 84.1% (inactive) | 104% (inactive) | 4.5% (inactive) | 99.2% | 104% | -0.13% (inactive) | -3.71% (inactive)
27 | O=C1c2ccccc2C(Nc2ccc3c(c2)OCCO3)N1Cc1ccco1 (stereo not given) | 106% | 112% (inactive) | 106% (inactive) | 87.7% (inactive) | 80.7% (inactive) | -22.6% (inactive) | 103% | 80.7% | 4.23% (inactive) | -1.5% (inactive)
